Screening data deposited in PubChem BioAssay by several laboratories.
MT1-MMP txn act – MT1-MMP promoter transcription activation. HT1080 MT1-MMP promoter luciferase reporter, luminescence, overnight; hits give high values. activation factor at 10 µM. actives 0.16% (n = 86,000);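 active = activation factor of at least 2 for MT1-MMP transcription at 10 µM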
RORA act – RORA (human) activation | AID 560 | CHO-K1 Gal4-RORA LBD luciferase reporter, luminescence; percent increase over mock-subtracted basal signal | activation, % at 10 µM | actives 1.5% (n = 65,000);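 active = activation above the mean of all tested compounds plus 3 SD, cut at about 49% in these data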;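 note: 0% = DMSO-treated RORA cells and 100% = added signal equal to DMSO minus mock-transfected cells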
MMP-13 inhibitor – inhibitors of human MMP13; actives 0.07% (n = 65,000); MMP-13 fTHP FRET cleavage, Mca fluorescence; AID 570; inhibition, % at 4 µM; P45452;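 active = inhibition above the mean of compound-free control plate wells plus 3 SD, cut at about 14% in these data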;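 note: 0% = DMSO wells and 100% = wells with reference MMP-13 inhibitor after basal subtraction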
SF1 activator – SF-1 (human) activation | Q13285 | CHO-K1 Gal4-SF-1 LBD luciferase reporter; % increase over DMSO SF-1-specific signal | AID 522 | activation, % at 10 µM | actives 1.9% (n = 65,000);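 active = activation above the mean activation of all tested compounds plus 3 SD, cut at about 50% in these data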
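Assay system: CHO-K1 cells co-transfected with Gal4 DBD–human SF-1 LBD, 5xGal4 luciferase reporter; doses: 10 µM only; incubation: 20 h compound exposure at 37 °C after 1 h cell settling; signal: luciferase light emission; evaluation: percent activation versus DMSO; repeats: one test per compound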
WNV protease inh – WNV NS2B-NS3 proteinase inhibition; WNV NS2B-NS3 protease, fluorogenic substrate Ex360/Em465; hits give low values; AID 577; actives 0.18% (n = 65,000); P06935; z-score (no concentration beside the values); in the data active = z-score below about -3
Target sequence (P06935 1371-1501 limits assumed): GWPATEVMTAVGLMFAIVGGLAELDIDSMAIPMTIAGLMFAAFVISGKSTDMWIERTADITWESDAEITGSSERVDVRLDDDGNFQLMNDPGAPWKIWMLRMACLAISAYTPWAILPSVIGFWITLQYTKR
Target sequence (P06935 1502-1679 limits assumed): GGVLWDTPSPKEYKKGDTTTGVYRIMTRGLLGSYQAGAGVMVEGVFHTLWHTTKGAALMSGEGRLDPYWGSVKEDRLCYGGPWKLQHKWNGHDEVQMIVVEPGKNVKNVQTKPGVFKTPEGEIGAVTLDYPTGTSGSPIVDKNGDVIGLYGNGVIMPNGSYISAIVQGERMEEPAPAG
* = called active by the depositor; i = inactive; · = no result shown. This is a sample that favours compounds with a hit; in the whole collection about 2.3% have one here.

SMILES | MT1-MMP txn act | RORA act | MMP-13 inhibitor | SF1 activator | WNV protease inh
COc1ccc(NC2CC(=O)N(C(C)C)C2=O)cc1 (stereo unspecified) | 1.3 | 10 | 1 | 50* | 0.86
Cn1c(SCC(=O)c2ccccc2)nnc1-c1cnccn1 | 1.7 | 30 | 0 | 61* | -1.1
CN(CC(=O)N1CCc2ccccc21)S(=O)(=O)c1cccs1 | · | 52* | 2 | 55* | 0.15
COc1cccc(CN(C(=O)c2cc3ccccc3oc2=O)C2CC2)c1 | 1.6 | 52* | -6 | 17 | 1.2
CCOC(=O)c1ccc(NC(=O)N2CCc3ccccc32)cc1 | 1.4 | 14 | 3 | 61* | -0.88
Cn1c(SCc2cc(=O)[nH]c3ccccc23)nnc1-c1ccc(Br)cc1 | 1.2 | · | · | · | ·
Cc1ccc(Cn2c(NCCCn3ccnc3)nc3c2c(=O)n(C)c(=O)n3C)cc1 | 1 | -6 | -2 | -8 | -0.85
O=c1nc2n(c3ccccc13)Cc1ccccc1-2 | 1.1 | -8 | -22 | 8 | -0.06
O=C(c1ccc2c(c1)OCO2)N1CCCc2ccccc21 | 1.5 | 4 | 2 | -2 | -0.24
Clc1ccc(OCc2nc(-c3ccncc3)no2)c(Cl)c1 | 0.7 | 48 | 3 | 86* | 0.73
CN(C(=O)CSc1nnc(-c2ccco2)o1)C1CCCCC1 | 1.3 | 50* | 2 | 29 | -1.1
O=C(Nc1nsc(-c2ccccc2)n1)c1cccs1 | 0.7 | 47 | 0 | 77* | -0.45
O=C(Nc1nnc(SCc2ccccc2)s1)c1cccs1 | 1.1 | 34 | 0 | 47 | -0.92
c1ccc2c(c1)NC1(CCCCC1)n1c-2nc2ccccc21 | 1.4 | 53* | i | 31 | 0.73
O=C(c1ccccc1)c1ccc2nc[nH]c2c1 | 1.5 | 14 | -2 | 24 | -0.66
O=C(Nc1cccc(F)c1)c1c(F)c(F)c(F)c(F)c1F | 1 | -34 | 1 | -8 | -0.7
O=c1c2ccccc2nnn1CSc1nnc(COc2ccc(Cl)cc2)n1Cc1ccco1 | 1.1 | -11 | 3 | 56* | 0.16
C=CCSc1n[nH]c(-c2ccc(OCCCC)cc2)n1 | 1.5 | 31 | -4 | 68* | -0.25
COc1ccc2c(c1OC)C(=O)N(c1cccc(C)c1)C2 | 0.8 | 12 | 4 | 11 | -0.05
CCC(=O)Nc1cccc(-c2nnc(SCC(=O)NCc3ccco3)n2C)c1 | 1.2 | -2 | 5 | -11 | 1.9
CCC1=C2CC[C@H]3C(=O)NC(=O)[C@H]3[C@H]2[C@@]2(C)C(=O)N(CC3CC3)C(=O)N2C1=O | 1.1 | · | · | · | ·
Cc1cccc(C2Nc3ccccc3C(=O)N2c2ccccc2)n1 (stereo unspecified) | 1.1 | 0 | -72 | -12 | -0.37
Cn1c(C(=O)NCC2CCCO2)cc2c(=O)[nH]c3ccccc3c21 (stereo unspecified) | 1.7 | 16 | -16 | -3 | 1.1
O=C(Nc1ccc2c(c1)ncn2-c1ccccc1)c1ccco1 | 0.5 | 52* | 2 | 28 | -0.28
Cc1cc(C(F)(F)F)nn1CCCNC(=O)c1cnccn1 | 1.2 | -24 | 2 | 0 | -1.6
SMILES | MT1-MMP txn act | RORA act | MMP-13 inhibitor | SF1 activator | WNV protease inh
C#CCn1cnc2c(cnn2-c2ccc(C)c(C)c2)c1=O | · | 20 | -4 | 58* | -0.18
c1ccc(-c2cc(N3CCCCC3)ncn2)cc1 | 1.5 | 34 | 4 | 56* | 0.58
Cc1nn(-c2nc3ccccc3s2)c(C)c1Oc1ccccc1O | 1.6 | 66* | 3 | 58* | -1.6
O=C(CSc1nnc(-c2cccnc2)o1)Nc1ccccn1 | 1.2 | 33 | 8 | 76* | 1.1
O=C(NCc1cccs1)c1cc(-c2cccs2)on1 | 1.6 | 83* | 4 | 53* | 0.51
CC(C)(c1ccccc1)c1ccc(OCCn2cnc3ccccc3c2=O)cc1 | 1 | · | · | · | ·
Cc1nc(SCC(=O)c2cccs2)c2oc3ccccc3c2n1 | 1.2 | · | · | · | ·
CCCC[C@H]1C[C@@H]1[C@@H]1N(P(=O)(c2ccccc2)c2ccccc2)[C@](CO)(c2ccccc2)CC12CC2 | 1.1 | · | · | · | ·
CCc1cccc(NC2c3ccccc3C(=O)N2c2cccnc2)c1 (stereo unspecified) | 1 | 16 | 4 | -6 | 1.1
CC(C)(C)NC(=O)c1ccc2nccnc2c1 | 1 | -20 | -4 | 3 | -0.73
CN=CC1=C(O)CC(C)(C)CC1=O | 1.1 | -27 | 3 | 6 | 1.6
COc1ccc(C2N(c3cc(Cl)ccc3OC)C(=O)C3CCCN32)cc1OC (stereo unspecified) | 1 | 15 | -6 | -20 | -0.74
CCc1nnc(NC(=O)CSc2nc3c(cc2C#N)CCC3)s1 | 0.8 | 7 | -6 | 75* | -0.26
CCOC(=O)c1sc(NC(=O)c2cccs2)cc1C | 1.5 | 26 | -21 | 27 | 0.13
CCOc1ccc2nc(N3CCC(C(=O)Nc4nnc(CC)s4)CC3)sc2c1 | 1.3 | 46 | -1 | 67* | 0.44
CNC1=C(Br)C(=O)c2ccncc2C1=O | 1 | · | · | · | ·
O=C(NCCSc1ccccc1)c1cccnc1 | 1.6 | 78* | 1 | 62* | -0.04
COc1ccc(-c2cn3c(C)c(C(=O)Nc4cc(NC(C)=O)ccc4OC)sc3n2)cc1 | 1.1 | 23 | -20 | 16 | -2
O=C(Nc1ccccc1)N1CCOCC1 | 1.1 | · | · | · | ·
CCNc1ccc(Br)cc(C(=O)/C=C/c2ccc(Cl)cc2Cl)c1=O | 1 | · | · | · | ·
Cc1ccc(Cl)cc1NC(=O)c1ocnc1C | 1.1 | -5 | -2 | -11 | -3.4*
O=C(Nc1ccc2c(c1)oc1ccccc12)c1ccncc1 | 1.4 | 14 | 5 | 1 | -0.5
CCN1CCN(Cc2ccc(NC(=O)Nc3ccccc3OC)cc2)CC1 | 1.3 | 49* | 1 | 29 | 0.92
COC(=O)[C@@H]1C[C@@]2(O)[C@@H](O)[C@@H](O)[C@@H](O)C[C@H]2N1CC1CC1 | 1.1 | · | · | · | ·
O=C(NCc1ccncc1)C1CCN(S(=O)(=O)Cc2ccccc2)CC1 | 1.3 | · | · | · | ·
SMILES | MT1-MMP txn act | RORA act | MMP-13 inhibitor | SF1 activator | WNV protease inh
O=C(CSc1nnc(-c2ccco2)o1)NC1CCCCC1 | · | · | · | · | -0.72
COc1ccc(C(=O)c2oc3ccccc3c2N)cc1 | 2.3* | 36 | -2 | 42 | -0.35
COc1ccc(CCC(=O)Nc2ccc(-c3noc(-c4ccc(OC)c(OC)c4)n3)cc2)cc1 | 1.4 | 14 | -2 | 75* | 0.5
O=C(Nc1ccc(-c2nc3ncccc3o2)cc1)c1ccco1 | 1.1 | 42 | -82 | 63* | 1.4
CCN(CC)c1ccc(C(=O)Nc2cccc(F)c2)cc1 | 0.6 | 42 | -1 | 54* | -1.2
Cn1c(CSCc2ccc(F)cc2)nnc1SCC(=O)Nc1nccs1 | 1 | 8 | -2 | -10 | 0.26
COc1nc(C)ccc1-c1noc(-c2ccco2)n1 | · | 67* | -5 | 17 | 2.1
